These results are taken from ChEMBL document CHEMBL3045565, “Microwave synthesis, characterization and bio-efficacy evaluation of novel chalcone based 6-carbethoxy-2-cyclohexen-1-one and 2H-indazol-3-ol derivatives” (Eur J Med Chem, 2013).

Holding throughout (type): functional
Experiment [1] concerns Athelia rolfsii. The experiment in a line: Antifungal activity against Athelia rolfsii ITCC 6181 by food poisoning method. To be noted: Agroathelia rolfsii. The method, boiled down: (§1)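 Poisoned food technique on PDA at several concentrations. A 5 mm mycelial plug from the growing edge of a 2-week-old colony was placed inoculum-side down at the plate centre. Plates incubated at 27 °C until control growth was nearly complete. Colony diameter measured, percent inhibition calculated against control, LC50 derived. Four replicates per treatment.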

The subject of experiment [2] is Radical scavenging activity. The experiment in a line: Antioxidant activity assessed as DPPH free radical scavenging activity at 20 ug/mL after 20 min by UV-Vis spectrophotometric analysis. Put shortly: (§2)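 DPPH radical scavenging: samples were held at room temperature for 20 min in the dark, and absorbance was read at 517 nm. The control contained DMSO without compound, and methanol was used for baseline correction. Scavenging percentage was calculated from the absorbances.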
(DPPH is a stable violet radical that fades when it is reduced.)

Experiment [3] concerns Bacillus pumilus. Kind of experiment: Antibacterial activity against Bacillus pumilus MTCC 2466 assessed as growth inhibition at 100 ug/disk after 24 hr by disk diffusion method. As to conditions: MTCC 2466, 24 h, read-out: DIZ. Put shortly: (§3)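 Disk diffusion on nutrient agar. Strains kept on NA slants at 37 °C and subcultured in nutrient broth before testing. A log-phase culture was spread on solidified medium, and sterile disks were loaded with compound from DMSO stock. DMSO served as control, with commercial antibiotics for reference. Plates ran 24 h at 37 °C, and inhibition zones (mm) were read in quadruplicate.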
A general note: A growth-free zone around the sample is the usual read-out of agar diffusion tests.

The subject of experiment [4] is Radical scavenging activity. The experiment in a line: Antioxidant activity assessed as DPPH free radical scavenging activity after 20 min by UV-Vis spectrophotometric analysis. Also noted: concentration or dose not given beside the values. Put shortly:
as §2

Experiment [5] concerns Bacillus thuringiensis. The experiment in a line: Antibacterial activity against Bacillus thuringiensis MTCC 6941 assessed as growth inhibition at 100 ug/disk after 24 hr by disk diffusion method. As to conditions: MTCC 6941, 24 h, read-out: DIZ. The method, boiled down:
as §3

Experiment [6] concerns Radical scavenging activity. The experiment in a line: Antioxidant activity assessed as DPPH free radical scavenging activity at 60 ug/mL after 20 min by UV-Vis spectrophotometric analysis. Put shortly: as §2
The subject of experiment [7] is Rhizoctonia solani. Kind of experiment: Antifungal activity against Rhizoctonia solani ITCC 5563 by food poisoning method. The method, boiled down:
as §1

The subject of experiment [8] is Dickeya chrysanthemi. Kind of experiment: Antibacterial activity against Erwinia chrysanthemi ITCC B-40 assessed as as growth inhibition at 100 ug/disk after 24 hr by disk diffusion method. As to conditions: ITCC B-40, 24 h, read-out: DIZ. The method, boiled down: as §3
Experiment [9] deals with Radical scavenging activity. The experiment in a line: Antioxidant activity assessed as DPPH free radical scavenging activity at 400 ug/mL after 20 min by UV-Vis spectrophotometric analysis. The method, boiled down: as §2
Experiment [10] has as its system Radical scavenging activity. Kind of experiment: Antioxidant activity assessed as DPPH free radical scavenging activity at 300 ug/mL after 20 min by UV-Vis spectrophotometric analysis. The method, boiled down:
as §2

Experiment [11] has as its system Radical scavenging activity. The experiment in a line: Antioxidant activity assessed as DPPH free radical scavenging activity at 200 ug/mL after 20 min by UV-Vis spectrophotometric analysis. Put shortly: as §2
Experiment [12] relates to Radical scavenging activity. The experiment in a line: Antioxidant activity assessed as DPPH free radical scavenging activity at 100 ug/mL after 20 min by UV-Vis spectrophotometric analysis. The method, boiled down: as §2
For experiment [13], the system named is Radical scavenging activity. Kind of experiment: Antioxidant activity assessed as DPPH free radical scavenging activity at 40 ug/mL after 20 min by UV-Vis spectrophotometric analysis. Put shortly:
as §2

Experiment [14] deals with Radical scavenging activity. The experiment in a line: Antioxidant activity assessed as DPPH free radical scavenging activity at 80 ug/mL after 20 min by UV-Vis spectrophotometric analysis. The method, boiled down:
as §2

Experiment [15] relates to Radical scavenging activity. Kind of experiment: Antioxidant activity assessed as DPPH free radical scavenging activity at 10 ug/mL after 20 min by UV-Vis spectrophotometric analysis. The method, boiled down:
as §2

The subject of experiment [16] is Staphylococcus aureus. The experiment in a line: Antibacterial activity against Staphylococcus aureus MTCC 3160 assessed as growth inhibition at 100 ug/disk after 24 hr by disk diffusion method. To be noted: MTCC 3160, 24 h, read-out: DIZ. Put shortly: as §3
Experiment [17] deals with Pseudomonas aeruginosa. Kind of experiment: Antibacterial activity against Pseudomonas aeruginosa MTCC 2581 assessed as growth inhibition at 100 ug/disk after 24 hr by disk diffusion method. As to conditions: MTCC 2581, 24 h, read-out: DIZ. The method, boiled down:
as §3

Experiment [18] relates to Radical scavenging activity. The experiment in a line: Antioxidant activity assessed as DPPH free radical scavenging activity at 500 ug/mL after 20 min by UV-Vis spectrophotometric analysis. The method, boiled down:
as §2

In experiment [19] the test system is Xanthomonas oryzae. Kind of experiment: Antibacterial activity against Xanthomonas oryzae ITCC B-47 assessed as as growth inhibition at 100 ug/disk after 24 hr by disk diffusion method. As to conditions: ITCC B-47, 24 h, read-out: DIZ.
Experiment [20] has as its system Klebsiella pneumoniae. Kind of experiment: Antibacterial activity against Klebsiella pneumoniae MTCC 7028 assessed as growth inhibition at 100 ug/disk after 24 hr by disk diffusion method. To be noted: MTCC 7028, 24 h, read-out: DIZ. Put shortly:
as §3

Converted amounts (≈) assume the structure as drawn.

Consider `COc1ccc(C2CC(c3ccc(OC)c(OC)c3)=Cc3n[nH]c(O)c32)cc1` (stereo unspecified), for which the LC50 (in general, the concentration that kills 50% of the test population) is 894 µg/mL (≈ 2360 µM) in [1] and 611 µg/mL (≈ 1610 µM) in experiment [7]. Further, the Activity in experiment [2] was 5.3%; in experiment [4] it was 12.8%; in experiment [6], 26.3%; in experiment [9] it was 82.6%; in [10], 75.3%; in experiment [11] it was 58.8%. Besides, the Activity in experiment [12] was 36.5%; in experiment [13] it was 12.8%; in [14], 31.1%; in [15], 3.5%; in experiment [18], 82.6%. Besides, the zone of inhibition at 100 µg/disc in [3], in experiment [5], in experiment [8], in [16], in experiment [17] and in [19] was 0 mm in each case. For the same compound, in [20], the zone of inhibition at 100 µg/disc was 0 mm. Moreover, the IC50 – broadly, the concentration needed to halve the response being measured – in experiment [4] stood at 146.68 µg/mL (≈ 388 µM).

As to `COc1ccc(C2CC(c3ccc(C)cc3)=Cc3n[nH]c(O)c32)cc1OC` (stereo unspecified), the LC50 in experiment [1] stood at 939 µg/mL (≈ 2590 µM); in [7], 861 µg/mL (≈ 2380 µM). The Activity in experiment [2] was 25.9%; in [4], 62.6%; in experiment [6], 78.5%; in experiment [9], 91.7%; in [10], 91.6%; in experiment [11] it was 91.4%. Further, the Activity amounted to 81.8% in experiment [12]; 62.6% in [13]; 80.3% in experiment [14]; 15% in [15]; 91% in experiment [18]. The zone of inhibition at 100 µg/disc in experiment [3], in experiment [5], in experiment [8], in experiment [16], in experiment [17] and in [19] was 0 mm throughout. The zone of inhibition at 100 µg/disc in [20] was determined as 0 mm. The IC50 in [4] worked out at 33.12 µg/mL (≈ 91.4 µM).

Turning to `O=[N+]([O-])c1cccc(C2CC(c3ccc(F)cc3)=Cc3n[nH]c(O)c32)c1` (stereo unspecified), the 50% lethal concentration (LC50) was 796 µg/mL (≈ 2270 µM) in experiment [1] and 528 µg/mL (≈ 1500 µM) in experiment [7]. Also, the Activity stood at 35.9% in experiment [2]; 67.9% in [4]; 86.4% in experiment [6]; 90.9% in experiment [9]; 90.5% in experiment [10]; 92.3% in experiment [11]. Besides, the Activity is 90.8% in experiment [12]; 67.9% in [13]; 90.1% in [14]; 22.6% in experiment [15]; 91.1% in experiment [18]. Also, the zone of inhibition at 100 µg/disc in [3], in experiment [5], in experiment [8], in [16], in experiment [17] and in experiment [19] was 0 mm in each case. The zone of inhibition at 100 µg/disc in experiment [20] was found to be 0 mm. In addition, the half-inhibitory concentration (IC50) in experiment [4] amounted to 19.81 µg/mL (≈ 56.4 µM).

Regarding `COc1ccc(C2CC(c3ccccc3)=Cc3n[nH]c(O)c32)cc1` (stereo unspecified), the LC50 in experiment [1] was found to be 713 µg/mL (≈ 2240 µM); in [7] it was 718 µg/mL (≈ 2260 µM). Besides, the Activity came out at 30.6% in experiment [2]; 50.2% in [4]; 79.7% in experiment [6]; 88.9% in experiment [9]; 89.7% in experiment [10]; 91.8% in experiment [11]. Moreover, the Activity in [12] is 89%; in [13], 50.3%; in experiment [14], 88.4%; in experiment [15] it was 16.8%; in [18], 90.2%. The zone of inhibition at 100 µg/disc in experiment [3], in experiment [5], in experiment [8], in experiment [16], in [17] and in experiment [19] was 0 mm throughout. The zone of inhibition at 100 µg/disc in experiment [20] stood at 0 mm. Moreover, the IC50 in experiment [4] was determined as 29.62 µg/mL (≈ 93 µM).

For `Cc1ccc(C2CC(c3ccccc3)=Cc3n[nH]c(O)c32)cc1` (stereo unspecified), the values for the median lethal concentration (LC50) in [1] and in [7] were 922 µg/mL (≈ 3050 µM) and 745 µg/mL (≈ 2460 µM), respectively. Also, the Activity in [2] worked out at 14.5%; in experiment [4] it was 18.2%; in experiment [6], 35.1%; in experiment [9] it was 85.7%; in experiment [10], 81.8%; in experiment [11], 69.9%. For the same compound, the Activity in experiment [12] stood at 41.2%; in experiment [13], 18.2%; in [14], 36.4%; in [15], 9.2%; in experiment [18] it was 85.7%. Moreover, the zone of inhibition at 100 µg/disc in [3] was 0 mm; in experiment [5] it was 0 mm; in experiment [8], 0 mm; in experiment [16], 5 mm; in experiment [17], 10 mm; in [19], 0 mm. Also, in experiment [20], the zone of inhibition at 100 µg/disc turned out to be 0 mm. The IC50 in [4] is 106.62 µg/mL (≈ 353 µM).

For the compound `O=[N+]([O-])c1ccc(C2=Cc3n[nH]c(O)c3C(c3ccc4c(c3)OCO4)C2)cc1` (stereo unspecified), the LC50 amounted to 963 µg/mL (≈ 2550 µM) in [1] and 931 µg/mL (≈ 2470 µM) in experiment [7]. Further, the Activity stood at 5.8% in [2]; 19.8% in experiment [4]; 38.4% in [6]; 87.3% in experiment [9]; 87.9% in experiment [10]; 83.4% in experiment [11]. For the same compound, the Activity in experiment [12] was determined as 50.7%; in [13] it was 19.8%; in experiment [14], 44.5%; in experiment [15], 5.3%; in [18] it was 87.3%. Besides, the zone of inhibition at 100 µg/disc in [3], in experiment [5], in experiment [8], in experiment [16], in experiment [17] and in experiment [19] was 0 mm throughout. In [20], the zone of inhibition at 100 µg/disc was determined as 0 mm. For the same compound, in [4], the 50% inhibitory concentration (IC50) worked out at 95.82 µg/mL (≈ 254 µM).

As to `CCOC(=O)C1C(=O)C=C(c2ccc(Cl)c(Cl)c2)CC1c1ccc(OC)cc1` (stereo unspecified), the median lethal concentration (LC50) in [1] stood at 6110 µg/mL (≈ 14600 µM); in [7], 1040 µg/mL (≈ 2490 µM). For the same compound, the zone of inhibition at 100 µg/disc in experiment [3], in experiment [5], in [8], in [16], in experiment [17] and in experiment [19] was 0 mm throughout. Also, the zone of inhibition at 100 µg/disc in [20] turned out to be 0 mm. The Activity in experiment [4] came out at 2.92%.

In the case of `CCOC(=O)C1C(=O)C=C(c2ccccc2)CC1c1cc(OC)c(OC)c(OC)c1` (stereo unspecified), the LC50 in experiment [1] is 365 µg/mL (≈ 889 µM); in [7], 139 µg/mL (≈ 339 µM). The zone of inhibition at 100 µg/disc in [3], in experiment [5], in [8], in [16], in experiment [17] and in experiment [19] was 0 mm each time. In experiment [20], the zone of inhibition at 100 µg/disc was determined as 0 mm. The Activity in experiment [4] amounted to 1.69%.
